Measurements: ChEMBL document CHEMBL2146398, “Novel interleukin-5 inhibitors based on hydroxyethylaminomethyl-4H-chromen-4-one scaffold” (Bioorg Med Chem, 2012)

These molecules were tested against T1, Interleukin-5 (Mus musculus) (UniProt P04401) (assay: Inhibition of IL-5 in mouse Y16 cells at 30 uM after 48 hrs by WST1 assay).
T1 sequence (whole entry): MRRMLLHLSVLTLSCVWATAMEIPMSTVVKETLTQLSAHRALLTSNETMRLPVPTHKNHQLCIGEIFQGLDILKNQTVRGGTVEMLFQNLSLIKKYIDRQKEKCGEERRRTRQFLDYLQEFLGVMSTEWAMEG
Assay type: cell-based
How it was run: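 IL-5-dependent pro-B Y16 cells cultured 48 h with 3 units/mL mIL-5, with or without test sample. Proliferation read as cell metabolism by WST-1 reduction. […] Values are means of three independent experiments.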

In order of falling inhibition:
1. O=c1c(CN(CCO)Cc2ccccc2)coc2cccc(OCC3CCCCC3)c12  94.8%
2. O=c1c(CN(CCO)CC2CCCCC2)coc2cccc(OCC3CCCCC3)c12  94.7%
3. O=c1c(CN(CCO)C2CCCCC2)coc2cccc(OCC3CCCCC3)c12  94.5%
4. O=c1c(CN(CCO)c2ccccc2)coc2cccc(OCC3CCCCC3)c12  94.4%
5. Cc1ccc(CN(CCO)Cc2coc3cccc(OCC4CCCCC4)c3c2=O)cc1  94.3%
6. COc1ccc(CN(CCO)Cc2coc3cccc(OCC4CCCCC4)c3c2=O)cc1  94.1%
7. O=c1c(CN(CCO)Cc2ccncc2)coc2cccc(OCC3CCCCC3)c12  94%
8. CCCCN(CCO)Cc1coc2cccc(OCC3CCCCC3)c2c1=O  94%
9. CCCN(CCO)Cc1coc2cccc(OCC3CCCCC3)c2c1=O  93.7%
10. O=c1c(CN(CCO)Cc2ccc(O)cc2)coc2cccc(OCC3CCCCC3)c12  93.7%
11. O=c1c(CN(CCO)Cc2ccc(Cl)cc2)coc2cccc(OCC3CCCCC3)c12  93.4%
12. CC(C)N(CCO)Cc1coc2cccc(OCC3CCCCC3)c2c1=O  90.2%
13. CCN(CCO)Cc1coc2cccc(OCC3CCCCC3)c2c1=O  79.2%
14. CN(CCO)Cc1coc2cccc(OCC3CCCCC3)c2c1=O  56%
